Most compounds without a hit are left out; they make up all but 5.4% or so of the library.
SKKanGAS inh – inhibitors of SKKanGAS S. pyogenes growth in kanamycin (SK-promoter or general growth effect) | BacTiter-Glo, 6 h | inhibition, % at 7.5 µM | actives 1.3% (n = 300,000);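 active = mean replicate score, as percent of positive control median, at least 50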;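 also: strain carries kanamycin resistance gene driven by streptokinase promoter and grows in 40 µg/ml kanamycin; loss of luminescence reflects streptokinase promoter inhibition or plain growth inhibition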
T cruzi inh – blocks replication of Trypanosoma cruzi; inhibition, % (no concentration beside the values); T. cruzi beta-gal in NIH3T3, luminescence, 90 h; AID 1885; actives 1.4% (n = 300,000);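 active = mean inhibition across valid replicates above about 55%, limit read from the data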;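 also: signal also drops with host cell toxicity which is not excluded here; higher percent means less beta-gal luminescence so fewer parasites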
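assay system = mouse NIH/3T3 fibroblasts infected with β-gal-expressing T. cruzi Tulahuen C4 | input = 5,000 NIH/3T3 host cells per well | buffer or medium = DMEM plus 2% FBS | timing = 3 h host attachment, then at least 90 h co-culture | measured by = GalScreen luminescence, 60 min | evaluation = luminescence reflecting intracellular parasite burden, expressed as percent inhibition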
Mdm2-MdmX inh – inhibitors of human Mdm2/MdmX interaction; O15151+Q00987; actives 3% (n = 330,000); SaOS-2 split-luciferase Mdm2/MdmX complementation, luminescence; inhibition, % at 8 µM;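 active = inhibition of at least 50% at 8 µM in the primary screen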
Target sequence (O15151 whole entry, looked up): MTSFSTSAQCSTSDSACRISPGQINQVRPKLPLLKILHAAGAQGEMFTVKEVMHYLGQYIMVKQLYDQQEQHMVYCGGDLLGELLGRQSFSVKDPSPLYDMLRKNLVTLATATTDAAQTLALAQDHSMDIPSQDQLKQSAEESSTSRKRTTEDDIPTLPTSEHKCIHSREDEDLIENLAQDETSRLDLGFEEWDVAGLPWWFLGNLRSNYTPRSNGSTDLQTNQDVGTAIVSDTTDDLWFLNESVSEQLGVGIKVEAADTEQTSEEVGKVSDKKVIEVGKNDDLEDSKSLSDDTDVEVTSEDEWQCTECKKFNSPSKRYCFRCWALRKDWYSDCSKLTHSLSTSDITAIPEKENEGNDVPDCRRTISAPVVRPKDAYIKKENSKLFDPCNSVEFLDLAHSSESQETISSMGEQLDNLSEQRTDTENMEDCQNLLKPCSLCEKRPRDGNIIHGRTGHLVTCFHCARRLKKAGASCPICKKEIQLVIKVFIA
Target sequence (Q00987 whole entry, looked up): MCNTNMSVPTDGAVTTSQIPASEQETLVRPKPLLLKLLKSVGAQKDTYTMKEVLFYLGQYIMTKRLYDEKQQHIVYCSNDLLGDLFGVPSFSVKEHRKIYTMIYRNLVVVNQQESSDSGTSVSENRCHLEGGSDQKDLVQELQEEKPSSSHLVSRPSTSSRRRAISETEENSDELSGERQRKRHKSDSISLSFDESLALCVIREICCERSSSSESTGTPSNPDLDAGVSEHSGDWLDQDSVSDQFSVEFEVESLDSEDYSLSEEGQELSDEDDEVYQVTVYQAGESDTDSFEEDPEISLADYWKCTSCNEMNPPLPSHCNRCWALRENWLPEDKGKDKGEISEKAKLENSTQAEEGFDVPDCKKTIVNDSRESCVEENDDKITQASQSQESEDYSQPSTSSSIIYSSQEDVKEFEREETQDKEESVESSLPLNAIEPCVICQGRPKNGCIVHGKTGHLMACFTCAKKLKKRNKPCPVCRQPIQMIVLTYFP
CSC inhib – cancer stem cell inhibition. inhibition, % at 7.5 µM. AID 2717. cancer stem cell-like cells viability, luminescence. actives 1.1% (n = 300,000); in the data active = inhibition above about 75%; tested in HMLE shEcad cells
aSyn 5UTR inh – 5' untranslated region of α-synuclein, MLPCN primary screen; actives 0.82% (n = 300,000); inhibition, % (tested at 7.5 µM); alpha-synuclein 5'UTR reporter, inhibitor activity; in the data active = inhibition above about 60%;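 also: H4 neuroglioblastoma cells stably carrying SNCA 5'UTR luciferase fusion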
Mdm2-MdmX conf – confirmation of human Mdm2/MdmX interaction inhibitors | AID 489028 | shares compounds with Mdm2-MdmX inh | inhibition, % at 8 µM | actives 55% (n = 10,000) | Mdm2-MdmX binding, luminescent assay; in the data active = inhibition above about 40%
FLuc counter – counter-screen for Mdm2/MdmX inhibitors: full-length luciferase; shares compounds with Mdm2-MdmX inh; SaOS-2 full-length luciferase counterscreen, luminescence; inhibition, % at 8 µM; actives 77% (n = 6,200); AID 504607;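 active = mean inhibition at 8 µM reaching about 37%, which flags the compound as non-specific, limit read from the data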;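 also: p53-null SaOS-2 cells with luciferase driven by a doxycycline-inducible promoter; compound on cells about two nights before reading with doxycycline added after day one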
Numbers stand for hits; i = inactive; ? = inconclusive; nt = no result shown.

SMILES | SKKanGAS inh | T cruzi inh | Mdm2-MdmX inh | CSC inhib | aSyn 5UTR inh | Mdm2-MdmX conf | FLuc counter
O=C(Nc1nnc(C2CC2)o1)c1ccc(S(=O)(=O)N2CCCc3ccccc32)cc1 | 91 | 59 | 50 | i | 63 | 44 | 71
Cc1ccc(S(=O)(=O)N(C)C[C@@H]2Oc3ccc(NC(=O)CCC(F)(F)F)cc3CC(=O)N([C@@H](C)CO)C[C@@H]2C)cc1 | nt | nt | 59 | i | nt | 57 | 63
C[C@H](CO)N1C[C@H](C)[C@@H](CN(C)S(=O)(=O)c2ccc(F)cc2)Oc2ccc(NC(=O)Nc3ccc(C(F)(F)F)cc3)cc2C1=O | nt | nt | 75 | 87 | nt | i | nt
COc1ccc(OC)c(Nc2cc(C)nc3ccccc23)c1 | i | i | i | i | i | nt | nt
O=C(OCC(=O)N1CCN(C(=O)c2ccco2)CC1)c1cc(-c2ccc(Cl)c(Cl)c2Cl)nc2ccccc12 | i | i | 57 | i | i | i | nt
O=c1c(N=Nc2ccc(O)cc2)c(-c2ccccc2)[nH]n1-c1ccc([N+](=O)[O-])cc1 | i | i | 100 | i | i | i | nt
Cc1ccc(O)c(N=Nc2nccs2)c1 | nt | nt | 75.3 | i | nt | 64.1 | i
CCCCN1CC(O)=C(c2nc(-c3ccc(Br)cc3)cs2)C1=N | i | i | 80.1 | i | i | 52.5 | 63.4
CN(C)CCN(C(=O)CCS(=O)(=O)c1ccccc1)c1nc2c(F)cccc2s1 | i | i | i | i | i | nt | nt
O=C(COC(=O)CCNS(=O)(=O)c1cccs1)Nc1ccccc1 | nt | nt | i | nt | nt | nt | nt
O=S(=O)(Nc1cccc2cccnc12)c1ccccc1 | ? | i | 100 | i | i | 100 | 52
Cc1ccc(-c2cc3cccc[n+]3cc2-c2ccc(C)cc2)cc1 | i | 60 | 52 | i | i | 43 | 48
CC1=CC(=O)C=C(C)C1=NOS(=O)(=O)c1ccccc1 | i | i | nt | nt | i | nt | nt
CCCCC(=O)Oc1c(S(=O)(=O)c2ccccc2)c(C)nn1C(C)(C)C | i | i | i | i | i | nt | nt
Cc1cc([N+](=O)[O-])cc(/C=N\NC(=O)C2COc3ccccc3O2)c1O (stereo not given) | 106 | i | 52 | i | i | 40 | i
CCOC(=O)C1(CCOc2ccccc2)CCN(Cc2ccc(O)c(OCC)c2)CC1 | i | i | i | i | i | nt | nt
O=C(c1ccc(F)cc1)c1cnc(Nc2ccccc2)s1 | i | i | i | i | i | nt | nt
CCC(=O)N1N=C(c2ccccc2)CC1c1ccccc1 (stereo not given) | i | i | i | i | i | nt | nt
CCOC(=O)C1(CCc2ccccc2)CCN(Cc2c(O)cccc2OC)CC1 | i | i | 55 | i | i | i | nt
COCCCN1C(=O)c2ccc(C(=O)NCCc3ccccc3)cc2C1=O | i | i | i | i | i | nt | nt
Cc1ccccc1Cn1nnc2c1C(=O)c1ccccc1C2=O | i | i | i | i | i | nt | nt
CC(Sc1nnc(C2CC2)n1C)C(=O)Nc1ccc(N2CCOCC2)cc1 (stereo not given) | nt | nt | i | nt | nt | nt | nt
Clc1ccc(-c2cc(-c3ccccc3)on2)cc1 | nt | nt | i | i | nt | nt | nt
C/C(=N/NC(=O)c1ccc(Cl)s1)c1ccc(NC(=O)COc2ccc(Cl)cc2)cc1 | i | i | 77.8 | i | i | i | nt
CC(C)c1ccccc1NC(=S)NCc1ccccc1F | i | i | i | nt | i | nt | nt
SMILES | SKKanGAS inh | T cruzi inh | Mdm2-MdmX inh | CSC inhib | aSyn 5UTR inh | Mdm2-MdmX conf | FLuc counter
CCOc1ccc(-c2nnc(SCC(=O)Nc3ccc4c(c3)c3ccccc3n4CC)n2N)cc1 | i | i | 71 | i | 84 | 71 | i
Nc1c(C(=O)CSc2n[nH]c(-c3ccccc3)n2)c(=O)[nH]c(=O)n1C1CC1 | nt | nt | i | nt | nt | nt | nt
O=C(CCN1C(=O)/C(=C/c2ccccc2Cl)SC1=S)Nc1cccnc1 | i | i | i | i | i | nt | nt
Cc1cccc(Cn2c(O)c(N=NC(=S)Nc3ccccc3F)c3ccccc32)c1 | i | 60 | 63 | i | ? | 42 | 54
O=C(Nc1ccc(O)c2c(=O)cc(-c3cccc(Cl)c3)oc12)c1cccc(Cl)c1 | i | i | 80.7 | i | ? | i | nt
COc1ccc(O)c(/C=N/Nc2nc3ccccc3[nH]2)c1 | i | i | i | i | i | nt | nt
CCc1cccc(N(C)C(N)=Nc2cccc3ccccc23)c1 | i | i | 52.9 | i | i | i | nt
CN(C)CCN(C(=O)c1ccc(C(=O)c2ccccc2)cc1)c1nc2cc3c(cc2s1)OCCO3 | i | i | i | i | i | nt | nt
COc1cccc(N(C(=O)c2cnccn2)C(C(=O)NC2CCCCC2)c2ccc(Cl)cc2)c1 (stereo not given) | i | i | i | i | i | nt | nt
O=C(NC(=S)Nc1cccc(NC(=S)NC(=O)c2ccco2)n1)c1ccco1 | i | i | i | i | i | nt | nt
OCC(O)[C@@H](O[C@H]1O[C@H](CO)[C@@H](O)[C@H](O)[C@H]1O)[C@H](O)[C@@H](O)CO (stereo not given in full) | i | i | i | i | i | nt | nt
c1ccc(Oc2cccc(OCCCCSc3ncccn3)c2)cc1 | i | i | i | i | i | nt | nt
CCOc1cc(NC(=O)c2ccccn2)c(OCC)cc1NC(=O)c1ccc(Cl)cc1 | i | i | 56.4 | i | i | i | nt
Cc1cc(Nc2ccccc2Cl)nc(-c2ccccc2O)n1 | i | i | i | i | i | nt | nt
COc1ccc(-c2ccc3c(=O)cc(-c4ccsc4)oc3c2)cn1 | nt | nt | 79.4 | i | nt | i | nt
Cc1ccc(S(=O)(=O)Nc2ccc(-c3cn4ccc(C)cc4n3)cc2)cc1 | i | i | i | i | i | nt | nt
COc1cc(/C=C/C(=O)OCC(=O)NC2CCCCCCC2)ccc1O | nt | nt | i | i | nt | nt | nt
COc1ccc(Cc2nnc(NC(=O)CS(=O)(=O)Cc3ccccc3)s2)cc1 | i | i | i | i | i | nt | nt
CC(C)N(C(=O)[C@H]1CC(CC(=O)NCC23CC4CC(CC(C4)C2)C3)C(=O)N2CCc3c([nH]c4ccccc34)[C@]12C)C(C)C (stereo not given in full) | nt | nt | 59.1 | nt | nt | i | nt
C[C@H](CO)N1C[C@H](C)[C@@H](CN(C)S(=O)(=O)c2ccc(F)cc2)Oc2c(NC(=O)Nc3ccc(C(F)(F)F)cc3)cccc2C1=O | nt | nt | i | i | nt | nt | nt
COc1cc(/C=C/C(=O)OCC(=O)NCc2ccco2)ccc1O | i | i | 53.7 | nt | i | 44.5 | 82.6
O=C(CCCN1C(=O)/C(=C/c2ccccc2Cl)SC1=S)Nc1cccnc1 | i | i | 87 | i | i | 73 | i
COc1ccc(CNCc2cc3c(C(C)(C)C)nn(-c4ccccc4)c3[nH]c2=O)cc1 | i | i | i | i | i | nt | nt
CCN1CCN(C(=O)C(C)Oc2ccc(S(=O)(=O)N3CCCC3)cc2C(N)=O)CC1 (stereo not given) | nt | nt | i | i | nt | nt | nt
Cc1ccc2oc(=O)c3cnn(CC(=O)Nc4cc(-c5cccc(F)c5)no4)c3c2c1 | i | i | 74 | i | i | i | nt
COc1cccc(-c2sc3ccc(OC)cc3c2-c2ccc(OCCN(C)C)cc2)c1 | nt | nt | 99 | 104 | nt | i | nt

Bioassay records as filed in PubChem.
